KCNK3 inh = human KCNK3 channel inhibitors, primary screen, CHO cells, FluxOR thallium flux, B-score. Potassium channel subfamily K member 3 (Homo sapiens), O14649. FluxOR fluorescence; stronger effect = lower value. B-score at 10 µM. 0.84% of 340,000 active. AID 602410, 2012;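 active = B-score under library mean minus 4 SD, starting fluorescence ratio at most library mean plus 5 SD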;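 note: more negative B-score means stronger inhibition of thallium flux through KCNK3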
Target sequence (O14649 whole entry, looked up): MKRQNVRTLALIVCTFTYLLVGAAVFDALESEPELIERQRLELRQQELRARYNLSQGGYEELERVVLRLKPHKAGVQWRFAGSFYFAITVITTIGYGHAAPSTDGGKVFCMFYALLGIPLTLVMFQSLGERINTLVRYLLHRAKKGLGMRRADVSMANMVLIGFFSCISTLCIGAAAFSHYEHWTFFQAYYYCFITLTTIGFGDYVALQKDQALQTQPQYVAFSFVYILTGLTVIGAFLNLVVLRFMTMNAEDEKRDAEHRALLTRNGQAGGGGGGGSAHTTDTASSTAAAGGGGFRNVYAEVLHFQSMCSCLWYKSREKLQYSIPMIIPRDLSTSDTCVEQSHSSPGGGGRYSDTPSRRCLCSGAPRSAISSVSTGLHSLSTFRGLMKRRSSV
Kir21 inh = inhibitors of mouse Kir2.1 inward-rectifier potassium channel; AID 1672, 2009; HEK293-Kir2.1, FluxOR thallium flux fluorescence; stronger effect = lower value; B-score at 10 µM; 0.85% of 310,000 active;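 active = fluorescence ratio B-score at or below minus 3 SD of library scores, with starting-brightness B-score within 2 SD, cut at about -4.2 in these data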;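 note: channel flux triggered by added potassium and thallium sulfate stimulus; B-score of peak minus minimum fluorescence over baseline after thallium stimulus; more negative B-score means stronger Kir2.1 block with less thallium influx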
KCNQ1 inh = inhibitors of human KCNQ1 channel, primary screen, cell-based, thallium flux, high-throughput; Potassium voltage-gated channel subfamily KQT member 1 (Homo sapiens), P51787; CHO-K1 KCNQ1, FluxOR thallium flux fluorescence; stronger effect = higher value; B-score at 10 µM; 1.3% of 310,000 active;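 active = compounds whose thallium flux B-score, printed positive for inhibition, exceeds three library SD while starting fluorescence stays within three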;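 note: channel opened by potassium depolarization with thallium stimulus after 20 min compound exposure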
KCNQ1 act = potentiators or activators of KCNQ1 channel, primary screen, cell-based, thallium flux, high-throughput; CHO-K1 KCNQ1, thallium flux FluxOR fluorescence; stronger effect = higher value; AID 2648, 2010; Potassium voltage-gated channel subfamily KQT member 1 (Homo sapiens), P51787; B-score at 10 µM; 0.35% of 310,000 active;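 active = fluorescence ratio B-score, a plate-corrected score, at least three library SD, with initial intensity B-score within 5 SD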
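Doses: Single concentration per compound, DMSO matched to controls | Test system: KCNQ1-transfected CHO-K1 cells | Timing: 90 min dye loading and 20 min compound exposure, both at room temperature | Measured by: Kinetic FluxOR thallium fluorescence, 10-s 1-Hz baseline, 110-s post-stimulus read | Medium: Assay buffer with matched DMSO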
hERG rescue = hERG rescue from dofetilide block, primary screen, cell-based, CHO-hERG, FluxOR thallium flux, dofetilide IC70; 0.51% of 310,000 active; activation (rescue from dofetilide block), less the hit threshold, % at 10 µM; dofetilide IC70 present; AID 1511, 2009; Voltage-gated inwardly rectifying potassium channel KCNH2 (Homo sapiens), Q12809;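 active = activation above the mean of controls blocked by dofetilide plus 5 SD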;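 note: thallium influx through hERG after potassium depolarization seen as dye fluorescence rise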
KCNK9 inh = KCNK9 potassium channel inhibitors, primary screen, HEK293 cells, thallium flux; Potassium channel subfamily K member 9 (Homo sapiens), Q9NPC2; FluxOR thallium flux fluorescence; stronger effect = lower value; B-score at 10 µM; 1.2% of 310,000 active; AID 488922, 2010;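 active = ratio B-score over 3 SD below the library mean, with starting fluorescence within 5 SD of its mean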;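 note: negative B-score means less thallium flux so channel inhibition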
KCNK9 inh conf = KCNK9 potassium channel inhibitors, confirmation, HEK293 cells, thallium flux, duplicate; 43% of 4,900 active; FluxOR thallium flux fluorescence; shares compounds with KCNK9 inh; inhibition, % at 10 µM; AID 492992, 2010;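 active = thallium signal inhibited by more than 5 SD of the compound-free buffer control wells, on both duplicate plates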;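 note: 0% = assay buffer control wells without compound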
Kir21 sel = mouse Kir2.1 channel inhibition, confirmation, selectivity assay for KCNK9 modulator project, cell-based, HEK293, thallium flux; inhibition, % at 10 µM; shares compounds with KCNK9 inh; 4% of 4,900 active; Kir2.1 cells, FluxOR thallium flux fluorescence;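 active = thallium signal drop more than 5 SD beyond the mean of the no-compound control wells, seen in both duplicate plates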;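 note: signal is fluorescence rise after thallium addition divided by baseline fluorescence; plate controls were assay buffer only for no effect and full block by chlorpromazine control for full effect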
KCNK9 uninduced = thallium flux in non-induced HEK293 cells, confirmation, counter-screen for KCNK9 inhibitor project, cell-based, second counter screen, non-induced KCNK9-HEK293. shares compounds with KCNK9 inh. FluxOR thallium flux. inhibition, % at 10 µM. 40% of 4,900 active;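 active = thallium signal drop beyond 5 SD of the untreated control mean, on both duplicate plates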;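 note: plate controls were buffer only IC0 wells for no effect and SID17386958 at its maximal inhibitory level for full effect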
The depositor's hits bear a star; i = inactive; nt = no result shown. Sampled rows, rich in hits. Any-hit rate of the full collection: about 3.8%.

SMILES	KCNK3 inh	Kir21 inh	KCNQ1 inh	KCNQ1 act	hERG rescue	KCNK9 inh	KCNK9 inh conf	Kir21 sel	KCNK9 uninduced
C=CCOc1ccc(CN(C)Cc2nc3cc(C(F)(F)F)ccc3c(=O)[nH]2)cc1	i	-2.2	i	i	-16	i	i	i	i
COC(=O)c1ccccc1NC(=O)CCC(=O)N1CC(C)Oc2ccc(C)cc21 (centres undefined)	i	-0.18	i	i	-14	i	i	i	i
Cc1onc(-c2c(Cl)cccc2Cl)c1C(=O)N=C(N)N1CC(C)OC(C)C1 (centres undefined)	i	0.41	i	i	-4	i	nt	nt	nt
CCOc1cc(/C=C2\C(=O)N(Cc3ccc(C)cc3)C(C)=C2C(=O)OC)ccc1O	i	-0.95	7*	i	-8	-11*	41%*	i	32%*
Cc1ccc(-c2nnc(N3CCCCC3)c3ccccc23)cc1S(=O)(=O)NCC1CCCO1 (centres undefined)	i	-0.26	i	i	-20	-12*	i	i	i
O=C(O)c1cccc(N2C(=O)C3C4C=CC(C4=C(c4ccccc4)c4ccccc4)C3C2=O)c1 (centres undefined)	i	1.4	i	i	-11	i	i	i	i
C=CCc1ccc(OCCOc2cccc3cccnc23)c(OC)c1	i	-0.99	i	i	-8	i	nt	nt	nt
COc1ccc(Cl)cc1NC(=O)CN(C)C(=O)c1ccc(N2CCCCC2)c([N+](=O)[O-])c1	i	0.47	i	i	-8	i	nt	nt	nt
O=C(/C=C/c1ccccc1)c1ccc2c(c1)OCO2	i	1.1	i	i	-7	i	nt	nt	nt
Cc1ccc(S(=O)(=O)N2CCCCC2)cc1NC(=O)COC(=O)Cc1ccc(Cl)cc1	i	-0.54	i	i	-11	i	i	i	i
CC1=NOC(=O)/C1=C\c1ccc(-c2cccc(Cl)c2)o1	i	-1.3	i	i	-12	i	i	i	i
C=CCn1c(SCc2ccc(C#N)cc2)nnc1-c1ccc(C)cc1	i	-2	i	i	-5	i	nt	nt	nt
CC(C)[C@H](NC(=O)[C@@H]1CSC2c3ccccc3C(=O)N21)C(=O)NCc1ccncc1 (some centres undefined)	i	0.08	i	i	-10	i	nt	nt	nt
CCSCC1COC(c2cccn2Cc2ccc(C)cc2)=N1 (centres undefined)	i	-0.08	i	i	-14	i	i	i	26%*
Fc1ccccc1C1CCN(Cc2nc(COc3ccccc3)no2)C1 (centres undefined)	i	0.05	i	i	-16	i	i	i	i
COc1ccc(C(=O)COC(=O)C2CCN(c3ccc(C(F)(F)F)cn3)CC2)c(OC)c1	i	nt	nt	nt	nt	nt	nt	nt	nt
Cc1cc(-c2ccccc2)nc(N/N=C/c2ccc(O)cc2O)n1	i	2.3	i	i	-17	-15*	75%*	i	33%*
Fc1ccccc1N1CC(c2ccccc2)C(c2cccs2)=N1 (centres undefined)	i	1.9	i	i	-9	-8.6*	34%*	i	43%*
CCOC(=O)/C(=N/Nc1ccccc1OC)N1CCCc2ccccc21	i	1.4	i	i	2	i	i	i	i
Cc1cc(C)c2nc(N(CCN(C)C)C(=O)c3ccc4ccccc4c3)sc2c1	i	1.3	i	i	-11	i	i	i	i
CCN1C(=O)[C@H]2[C@@H](c3ccc(-c4ccccc4)cc3)N3CCC[C@@]3(C(=O)OC)[C@H]2C1=O	i	0.02	i	i	-14	i	nt	nt	nt
COc1cccc(C(=O)NC(C)c2ccc(-c3ccccc3)cc2)c1OC (centres undefined)	i	0.21	i	i	-8	i	i	i	i
O=C(O)c1ccc(-c2nc(-c3cccc(C(F)(F)F)c3)cs2)cc1	i	1.1	i	i	-14	i	i	i	i
O=C(OCCN(C1=NS(=O)(=O)c2ccccc21)c1ccccc1Cl)c1ccc(Cl)cc1	i	1.3	i	i	-10	-8.1*	30%*	i	30%*
Cc1cc(NC(=O)c2cccs2)ncc1NC(=O)C(C)(C)C	i	2	i	i	0	i	nt	nt	nt
SMILES	KCNK3 inh	Kir21 inh	KCNQ1 inh	KCNQ1 act	hERG rescue	KCNK9 inh	KCNK9 inh conf	Kir21 sel	KCNK9 uninduced
CC(=O)C1=C(C)NC(SCC(=O)c2ccc(Cl)cc2Cl)=C(C#N)C1c1ccco1 (centres undefined)	-9.6*	-0.23	i	i	-20	-10*	61%*	i	36%*
O=C(O)c1ccccc1N/N=C/c1cc(Br)cc(Br)c1O	i	-0.77	6*	i	-13	i	i	i	i
COCc1cc(C)nc(SCc2ccc(F)cc2)c1C#N	i	-1.1	i	i	-2	i	nt	nt	nt
COc1ccc2cc(C(=O)C3CCCN(C(=O)CCc4ccccn4)C3)ccc2c1 (centres undefined)	i	2.5	i	i	-21	i	i	i	i
COc1ccc(CCNC(=O)c2cc(-c3ccccc3)c(N3CCOCC3)s2)c(OC)c1OC	i	-0.63	i	i	-8	i	i	i	i
O=C(NCc1ccccc1Cl)C1CCCN1C(=O)Nc1ccccc1 (centres undefined)	i	-0.99	i	i	-5	i	nt	nt	nt
Cc1ccc(OCCOC(=O)C2CCN(S(=O)(=O)c3ccc(C)c(C)c3)CC2)cc1	i	-1.4	i	i	-7	i	i	i	i
COc1cccc(/C=C2\SC(=S)N(CC3CCCO3)C2=O)c1 (centres undefined)	i	0.13	i	i	-7	i	i	i	i
